MrgX1 agonist – activates human MrgX1 receptor signaling; AID 588627; hit rate 0.44% among 310,000; B-score at 10 µM; MrgX1-HEK293 cells, Fluo-4 calcium fluorescence, agonist mode; hits give high values;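 active = calcium response B-score plate-corrected fluorescence ratio at least 3 library SD, with starting fluorescence B-score inside 5 SD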
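Test system: HEK293 cells stably expressing human MrgX1 receptor; amount: 15,000 cells per well; doses: compound delivered in addition one of three; times: overnight plating before 1 h dye loading; detection: Fluo-4 NW calcium-flux fluorescence, kinetic read; read-out basis: B-scored fluorescence response ratio; controls: positive and negative controls per plate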
MrgX1 allo act – human MrgX1 positive allosteric modulation, primary screen | B-score at 10 µM | Q96LB2 | MrgX1-HEK293, Fluo-4 calcium flux, FDSS; hits give high values | AID 588675 | hit rate 0.63% among 310,000;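 active = plate-corrected calcium response at least 3 library SD above typical, normal starting fluorescence, not activating the receptor alone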;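 also: compound read alongside a low EC10 to EC30 dose of BAM8-22 agonist; peak minus trough fluorescence over baseline measured at the second addition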
RGS4 block – human RGS4 inhibition. B-score at 10 µM. HEK293 M3R/RGS4 inducible, Fluo-4 calcium flux; hits give high values; triggered by carbachol at its EC20. AID 463165. P49798. hit rate 0.45% among 310,000;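 active = B-score, a plate-corrected calcium signal, over three deviations above library mean, with baseline fluorescence within five deviations of library mean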;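 also: RGS4 expression induced by doxycycline in cells with stable M3 receptor; B-score is computed from the integrated fluorescence ratio over baseline after carbachol; higher B-score means a larger calcium signal and so more RGS4 inhibition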
Target sequence (P49798 whole entry, looked up): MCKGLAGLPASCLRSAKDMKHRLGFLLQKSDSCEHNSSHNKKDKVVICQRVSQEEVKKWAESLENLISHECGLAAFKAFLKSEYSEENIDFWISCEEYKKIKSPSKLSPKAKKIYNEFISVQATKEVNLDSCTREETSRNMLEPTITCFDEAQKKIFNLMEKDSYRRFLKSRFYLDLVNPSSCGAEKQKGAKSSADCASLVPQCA
MrgX1 antag – human MrgX1 receptor antagonism, primary screen; Q96LB2; MRGX1-HEK293 calcium flux, Fluo-4, BAM8-22 antagonism; hits give low values; B-score at 10 µM; hit rate 1.3% among 310,000; AID 588676;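 active = calcium-response B-score plate-corrected more than 3 library SD below zero, starting fluorescence within 5 deviations, no agonist response on first addition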;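 also: peak minus trough fluorescence over baseline after final BAM8-22 challenge near maximal dose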
RGS4 act – potentiators or activators of RGS4; HEK293 M3R/inducible RGS4, carbachol calcium flux Fluo4; hits give low values; B-score at 10 µM; hit rate 0.92% among 310,000; AID 463111;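 active = B-score of the integrated calcium signal more than 4 SD below the library mean, with starting fluorescence not abnormally high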;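 also: negative B-score means reduced calcium response which marks RGS4 activation or potentiation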
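Material: Inducible-RGS4 HEK293 cells carrying M3 receptor; also added: carbachol at ECmax as muscarinic agonist stimulus; incubation: compound preincubation 20 min at room temperature before agonist; signal: Fluo4-AM (2 µM) calcium-flux fluorescence, kinetic read; measure: integrated calcium ratio converted to B score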
RGS4 inh valid – RGS4 inhibitor validation. shares compounds with RGS4 block. HEK293 M3R/RGS4, carbachol calcium Fluo-4 fluorescence; carbachol added at its EC20; 0 = buffer wells, 100 = carbachol control. calcium response, % at 10 µM. hit rate 65% among 1,700. AID 492999;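 active = duplicate-averaged calcium response above the buffer-only control mean plus 5 SD of those controls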;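 also: integrated fluorescence ratio F max minus min over baseline F0; higher response in RGS4-induced cells means RGS4 inhibition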
RGS4 uninduced – non-induced cell nonspecific activity of RGS4 inhibitors; shares compounds with RGS4 block; HEK293 M3R non-induced, carbachol calcium Fluo-4; submaximal (EC20) carbachol stimulus; buffer wells 0%, carbachol control wells 100%; activity (percent), % at 10 µM; hit rate 20% among 1,900; AID 493000; call rule not given here;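 also: RGS4 induction absent so cells express M3R without RGS4; higher means more calcium signal and flags a non-specific hit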
M3R basal Ca ctr – second RGS4 inhibitor counter-screen in uninduced cells lacking carbachol | shares compounds with RGS4 block | HEK293 M3R/RGS4 non-induced, Fluo-4 calcium, no carbachol; normalised: buffer wells 0%, carbachol wells 100% | calcium response (agonist-mode artifact), % at 10 µM | hit rate 22% among 1,900 | AID 493001;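 active = duplicate-averaged calcium rise in uninduced cells above buffer wells' mean plus 5 SD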
* marks the source's active call; other numbers are inactive results; i = inactive; . = not tested or not shown. Only some compounds are listed: those with a hit (about 3.5% of all), similar ones and a draw of the others.

SMILES	MrgX1 agonist	MrgX1 allo act	RGS4 block	MrgX1 antag	RGS4 act	RGS4 inh valid	RGS4 uninduced	M3R basal Ca ctr
Cc1ccc2nc(-c3ccc(N)cc3)sc2c1	i	i	5.6*	i	i	16%*	i	i
Cc1cc(/C=C2/NC(=O)NC2=O)c(C)n1-c1ccccn1	i	i	i	i	i	.	.	.
CC1CCCCN1C(=O)c1ccc(Br)o1 (stereo unspecified)	i	i	i	i	i	.	.	.
COC(=O)C1=C(CS(=O)(=O)c2ccc(C)cc2)NC(=O)NC1c1ccc(OC)c(OC)c1 (stereo unspecified)	i	i	i	i	i	i	i	i
CN1C/C(=C/c2ccsc2)C(=O)/C(=C/c2ccsc2)C1	i	i	6.8*	i	i	9.5%*	i	i
C#CCOCCOCCOCCNc1nc(N2CCN(C(=O)CCCCCCCCCCNC(=O)[C@@H](CCSC)n3cc(CCO)nn3)CC2)nc(N2CCN(C(=O)CCCCCCCCCCNC(=O)[C@H](CCCN=C(N)N)n3cc(C[C@@H](C)CC)nn3)CC2)n1	i	i	.	i	.	.	.	.
CC(Oc1ccc2ccc(=O)oc2c1)C(=O)NCCN1CCOCC1 (stereo unspecified)	i	i	i	i	i	.	.	.
COC(=O)c1cc2c(ccn2-c2ccc(F)cc2)n1Cc1ccc(OC)cc1	i	i	i	i	i	.	.	.
CC(C)/C=C1\CC/C(=C\c2cccnc2)C1=O	i	i	i	i	i	.	i	i
Oc1c(Cl)cc(Cl)cc1C=Nc1ccc(N2CCOCC2)cc1	i	i	5*	i	i	i	i	93%*
CCOc1ccc(-c2nnc(Nc3ccc(OC)c(C(=O)N4CCCCC4)c3)c3ccccc23)cc1	i	i	i	i	i	i	i	i
CSCCC(NS(=O)(=O)c1ccc(C)cc1)C(=O)NC1CCCCC1 (stereo unspecified)	i	i	i	i	i	i	i	i
COc1ccc(C(C[N+](=O)[O-])c2c(-c3ccccc3)cc3ccccn23)cc1OC (stereo unspecified)	55*	i	13*	i	i	12%*	i	i
O=C(NCc1cccnc1)/C(=C/c1ccco1)NC(=O)c1ccccc1	i	i	i	i	i	.	.	.
CC(=O)c1cccc(S(=O)(=O)NC2CCCCCC2)c1	i	i	i	i	i	.	.	.

Screening data as filed in PubChem.
